Laboratory results: PMC7524064 (ESC Heart Failure, 2020)

Key:
[1] = system: human atrial cardiomyocytes; experiment: Ca sparks and SR Ca leak, confocal line scans; type: cell-based; conditions: AIP (2 μM)
In short: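 Myocytes on laminin-coated chambers were loaded 15 min with 10 μmol/L Fluo-4 AM plus 0.02% (w/v) pluronic acid. They were superfused with normal Tyrode solution and imaged by laser-scanning confocal line scans at room temperature. Treatments were test compound at 1, 3 or 10 μM, or myristoylated AIP at 2 μM.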

[2] = system: murine ventricular cardiomyocytes; experiment: Action potentials in murine ventricular cardiomyocytes; type: cell-based, mouse; conditions: RA608 1, 3, 10 μM; myristoylated AIP 2 μmol/L
[3] = system: human atrial cardiomyocytes; experiment: Action potentials in human atrial cardiomyocytes; type: cell-based; conditions: RA608 1, 3, 10 μM; AIP
In short: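 Ruptured-patch whole-cell current clamp at room temperature on isolated human atrial cardiomyocytes from seven patients. Action potentials were recorded with vehicle, test compound at 1, 3 or 10 μM, or myristoylated AIP.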

human atrial trabeculae = experiment: Contractility of human atrial trabeculae
In short: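 Right atrial appendage trabeculae came from patients undergoing aorto-coronary bypass and were held isometric. After about 30 min equilibration they were stretched to maximal steady-state twitch force and paced at 1 Hz. Test compound (1, 3, 10 μM) or KN93 (5 μM) was washed in for 20 min. Post-rest pauses were 10, 30 and 120 s. Developed and diastolic tension were normalized to each patient's vehicle control.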

Row | Compound | SR Ca leak vs vehicle [1] | AP duration (APD50) [2] | AP duration (APD50, APD80) vs vehicle [3] | contraction amplitude after pause (human atrial trabeculae; KN93 5 μmol/L, compared with RA608) | diastolic tension normalized to vehicle (human atrial trabeculae; KN93 (5 μM)) | relaxation time (time to 80% of relaxation) (human atrial trabeculae; RA608 1, 3, 10 μM, KN93 5 μM)
1 | autocamtide‐2‐related autoinhibitory peptide [AIP] | significantly reduced | no significant effect | no significant effect |  |  | 
2 | COc1ccc(S(=O)(=O)N(CCO)c2ccccc2CN(C)C/C=C/c2ccc(Cl)cc2)cc1 [KN93] |  |  |  | comparable increase | only a trend to decrease | neither RA608 nor KN93 resulted in significant alterations
